Most compounds without a hit are left out; they make up all but 4.9% or so of the library.
STAT1 act – increases IFN-gamma driven STAT1 reporter signal; NIH 3T3 STAT1-luciferase reporter, luminescence; 100% = IFN-gamma alone, no compound; activation (% of control), % at 5.5 µM; 2.6% of 200,000 active;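 active means activation above the screen-wide mean activation plus 3 SD, cut at about 130% in these data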;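 further: raw ratio to IFN-gamma control signal so 100% means no change and 0% no light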
APP 5'UTR act – activates APP 5'UTR luciferase reporter; SH-SY5Y APP 5'UTR luciferase reporter, luminescence; zero percent = DMSO vehicle wells; activation, % at 2 µM; 1% of 190,000 active;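 active means activation above a set limit, based on mean plus 3 SD of controls, cut at about 140% in these data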
NF-kB expr up – compounds increasing NF-kB expression in human neuronal cells. NF-kB reporter expression; active compounds read high. fold change at 12.5 µM. 1.6% of 190,000 active; in the data active means fold change above about 3.3
STAT3 blocker – STAT3 signaling inhibition; U3A cells, IL-6 STAT3-luciferase reporter, luminescence; host cell line lacks STAT1; inhibition, % at 5.5 µM; 0.89% of 190,000 active;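 active means inhibition above the mean inhibition across all screened compounds plus 3 SD, cut at about 44% in these data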;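 further: 0% = DMSO only wells and 100% = 100 µM nifuroxazide control wells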
STAT1 inh-1 – STAT1 signaling inhibition; NIH 3T3 STAT1-luciferase reporter, IFN-gamma, luminescence; inhibition, % at 5.5 µM; 0.35% of 200,000 active; AID 920;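 active means inhibition above a set limit, the mean inhibition across all tested compounds plus 3 SD, cut at about 34% in these data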;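 further: 0% = IFN-gamma with DMSO and 100% = IFN-gamma with 300 µM nifuroxazide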
STAT3 activator – STAT3 signaling activation | 0.91% of 190,000 active | U3A cells, IL-6 STAT3-luciferase reporter, luminescence; 100% = signal with IL-6 EC80 alone | AID 871 | activation (% of control), % at 5.6 µM;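 active means activation above the screen-wide mean of compound activation plus 3 SD, cut at about 130% in these data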;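 further: 0% = background luminescence of wells with medium and substrate only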
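Material: STAT1-lacking human U3A cells, STAT3 luciferase reporter | Benchmarks: IL-6-only wells as 100% reference | Probe or stimulus: IL-6 (33 ng/mL) | Timing: Compound 1 h, then IL-6 6 h at 37 °C | Detection: Luminescence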
STAT1 inh-2 – STAT1 inhibition, confirmation assay. shares compounds with STAT1 inh-1. NIH 3T3 STAT1-luciferase reporter, IFN-gamma, luminescence. inhibition, % at 5.5 µM. 55% of 200 active. AID 1263;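 active means triplicate mean inhibition exceeding the hit cutoff computed for the primary STAT1 screen, cut at about 35% in these data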;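 further: 0% = DMSO with IFN-gamma and 100% = 300 µM nifuroxazide with IFN-gamma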
NFkB inh STAT1ct – inhibits NF-kappaB, counter-screen to STAT1 inhibitors | shares compounds with STAT1 inh-1 | 30% of 200 active | HEK293T NF-kB luciferase reporter, TNF-alpha induced, luminescence | AID 1303 | inhibition, % at 5.7 µM;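 active means inhibition above the mean of solvent-only control wells plus 3 SD of those wells, cut at about 15% in these data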;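 further: 0% = DMSO with TNF-alpha and 100% = MG-132 control with TNF-alpha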
STAT3 inh STAT1c – STAT3 inhibition in STAT1 inhibitor counter-screen; shares compounds with STAT1 inh-1; U3A cells, IL-6 STAT3 luciferase reporter, luminescence; cells lacking STAT1; inhibition, % at 5.7 µM; 20% of 200 active; AID 1310;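 active means inhibition above the mean of solvent-only control wells plus 3 SD, set per campaign, cut at about 25% in these data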;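 further: 0% = IL-6 plus DMSO and 100% = IL-6 plus nifuroxazide control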
* marks the source's active call; other numbers are inactive results; · = no result shown.

SMILES | STAT1 act | APP 5'UTR act | NF-kB expr up | STAT3 blocker | STAT1 inh-1 | STAT3 activator | STAT1 inh-2 | NFkB inh STAT1ct | STAT3 inh STAT1c
COc1ccc(N(CC(O)Cn2cnc3ccccc32)S(=O)(=O)c2ccc(C)cc2)cc1 (configuration not stated) | 96 | 10 | 0.89 | 5 | 4 | 104 | · | · | ·
Cc1cc(=O)n(C(NC(=O)c2ccccc2)C(=O)c2ccccc2)cn1 (configuration not stated) | 62 | 21 | 0.87 | 12 | 42* | 91 | 46* | 1 | -61
O=C(Nc1cccc([N+](=O)[O-])c1)Nc1cccc([N+](=O)[O-])c1 | 91 | -5 | 0.79 | 28 | 11 | 80 | · | · | ·
COC(=O)C(Cc1ccc(O)cc1)NC(=O)C(CC(=O)OC(C)(C)C)NC(=O)OC(C)(C)C (configuration not stated) | 107 | -19 | 1.2 | 14 | -8 | 97 | · | · | ·
CCC(=O)Nc1ccc(-c2nc3ccccc3c(=O)o2)cc1 | 63 | -15 | · | 32 | 39* | 76 | 19 | 14 | -3
COc1ccc(CNC(=O)C(c2ccc(C)cc2)N(Cc2cccs2)C(=O)c2ccc3c(c2)OCCO3)cc1 (configuration not stated) | 65 | -19 | 0.26 | 11 | 38* | 96 | 23 | -7 | -5
Cc1cc(C)cc(NC(=O)/C=C/c2ccc([N+](=O)[O-])s2)c1 | 88 | -53 | 1.1 | -8 | 13 | 106 | · | · | ·
CC(=O)N1CCN(c2c(F)c(F)c(C(F)(F)F)c(F)c2F)CC1 | 89 | -5 | 1.2 | 14 | 10 | 91 | · | · | ·
COCCNC(C(=O)Nc1cc(Cl)cc(Cl)c1)c1ccccc1 (configuration not stated) | 91 | 3 | 0.87 | 0 | 10 | 106 | · | · | ·
CCSc1nc2ccc(C)cc2cc1C#N | 105 | 23 | 1.4 | 8 | -6 | 98 | · | · | ·
Cc1ccc(-c2cccc(CN3CCN(C4CCN(C(C)C)CC4)C(CCO)C3)c2)o1 (configuration not stated) | 98 | 0 | 0.8 | 4 | 1 | 101 | · | · | ·
Clc1ccccc1N1CCN(c2ncnc3nc[nH]c23)CC1 | 66 | -10 | 1.4 | 25 | 37* | 80 | -6 | 2 | -9
CCN(CC)S(=O)(=O)c1ccc(N2CCOCC2)c(NC(=O)c2cc(-c3ccccn3)nc3ccccc23)c1 | 38 | -39 | 0.31 | 17 | 66* | 92 | 46* | -3 | 19
Cc1cccc(-n2cc(-c3ccccc3)c3c(N4CCOCC4)ncnc32)c1 | 64 | -12 | 0.38 | 8 | 38* | 94 | 18 | 9 | -51
COc1ccc(N2CCN(C(=S)NCc3ccccc3)CC2)cc1 | 98 | 6 | 1.3 | -2 | -1 | 105 | · | · | ·
Cc1cc(-c2nnc3n2N=C(c2ccc(-c4ccccc4)cc2)CS3)n[nH]1 | 97 | 26 | 0.72 | 13 | 3 | 91 | · | · | ·
CCC(=O)NC(=S)Nc1ccc(NC(=S)NC(=O)c2ccccc2)cc1 | 22 | 0 | 0.93 | 16 | 83* | 91 | 53* | 38* | 11
COc1ccc(CCNC(=O)Cn2c(=O)n(-c3ccc(F)cc3F)c(=O)c3sccc32)cc1OC | 61 | 0 | 0.88 | 8 | 40* | 95 | 31 | 7 | 12
CN1CCN(Cc2nc3ccccc3c(=O)n2Cc2nc(-c3cccc([N+](=O)[O-])c3)cs2)CC1 | 42 | 6 | 0.73 | -10 | 62* | 118 | 38* | 3 | -7
CCn1c(=N)c(C(=O)NC)cc2c(=O)n3cccc(C)c3nc21 | · | 6 | · | · | · | · | · | · | ·
Cc1ccc(C)c(C(C)NC(=O)c2ccc(Br)o2)c1 (configuration not stated) | 94 | 12 | 1.1 | -12 | 7 | 109 | · | · | ·
COC(=O)CCS(=O)(=O)c1nc(-c2ccccc2)cc(C(F)(F)F)n1 | 65 | -21 | 1.1 | 13 | 38* | 92 | 42* | -14 | 4
O=C(N/N=C/c1ccccc1[N+](=O)[O-])C(=O)N1CCCC1 | 111 | 20 | 1.5 | 3 | -14 | 103 | · | · | ·

Screening data deposited in PubChem by several laboratories.
